The subject of data set [1] is hTERT-BJ. In words: Cytotoxicity against human BJ-5ta cells at 10 uM measured up to 72 hrs by MTT assay. In kind it is cell-based. The method in brief:
(§1)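 Cells seeded at 4×10^4/well, treated 24 h after plating with inhibitor or 0.5% (v/v) DMSO vehicle for 24, 48 or 72 h. MTT added, 3 h at 37°C under 5% CO2, formazan solubilised, absorbance at 570 nm. Viability in arbitrary units, mean ± SE of at least three independent experiments versus control. Cells grown in DMEM/10% FBS at 37°C, 5% CO2; BJ-5ta cultured in 4:1 DMEM/Medium 199 with hygromycin B.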
In general terms: Formazan colour is commonly taken as a measure of viable cells.

Data set [2] concerns A2058. Put plainly: Cytotoxicity against human A2058 cells at 5 uM after 48 hrs by MTT assay. The class given is functional, cell-based. The method in brief:
as §1

The target of data set [3] is T1, M-phase inducer phosphatase 2 (Homo sapiens) (UniProt P30305).
T1 sequence (whole entry): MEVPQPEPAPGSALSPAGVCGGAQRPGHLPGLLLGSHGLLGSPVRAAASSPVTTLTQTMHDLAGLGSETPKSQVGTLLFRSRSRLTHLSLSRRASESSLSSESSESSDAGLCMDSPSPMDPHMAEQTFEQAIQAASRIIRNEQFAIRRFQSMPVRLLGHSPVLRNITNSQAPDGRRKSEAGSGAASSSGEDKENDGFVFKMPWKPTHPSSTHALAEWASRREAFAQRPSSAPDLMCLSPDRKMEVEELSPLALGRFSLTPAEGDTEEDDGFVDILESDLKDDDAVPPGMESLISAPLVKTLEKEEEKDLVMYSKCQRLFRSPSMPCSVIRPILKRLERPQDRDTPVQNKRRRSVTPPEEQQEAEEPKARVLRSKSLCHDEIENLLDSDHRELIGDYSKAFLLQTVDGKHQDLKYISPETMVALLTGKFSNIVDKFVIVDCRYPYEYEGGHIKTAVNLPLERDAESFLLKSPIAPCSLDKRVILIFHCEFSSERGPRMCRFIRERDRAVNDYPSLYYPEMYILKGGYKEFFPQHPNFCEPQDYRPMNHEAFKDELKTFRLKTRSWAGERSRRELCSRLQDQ
In words: Inhibition of N-terminal His6-tagged human CDC25B (377 to 550 residues) expressed in Escherichia coli BL21(DE3) cells assessed as reduction in Vmax using OMFP as substrate by double reciprocal Lineweaver-Burk plot analysis. The gist of the method: (§2)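 Recombinant CDC25 form (15–25 nM) in 20 mM Tris-HCl pH 7.8, 0.5 mM TCEP, 1% (v/v) DMSO, with or without inhibitor. Reaction started with 0.5–25 µM OMFP; O-methylfluorescein formation followed continuously at 30°C (ex 485/em 530 nm). Initial rates (AU/min) analysed in Lineweaver-Burk plots for Vmax, KM and mechanism; Ki averaged from at least three independent experiments, only roughly estimated for mixed inhibition.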

Data set [4] relates to A2058. Put plainly: Induction of cell cycle arrest in human A2058 cells assessed as decrease in accumulation at G0/G1 phase at 10 uM after 8 hrs by propidium iodide staining based flow cytometric method. In kind it is functional. The method in brief:
(§3)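 Seeded at 3×10^5 cells/well for 24 h at 37°C, then exposed to 10 µM inhibitor or 0.5% (v/v) DMSO for 8 or 16 h. Trypsin-harvested, fixed in cold 70% ethanol at -20°C for 1 h, stained 30 min at 4°C with 50 µg/mL PI in non-lysis solution. Phase distribution (sub-G1, G0/G1, S, G2/M) read by FACScan; triplicate experiments, mean ± SE.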
Background: Flow cytometry measures light scatter and fluorescence of single cells or particles in a stream.

Data set [5] has as its target T2, M-phase inducer phosphatase 2 (Homo sapiens, UniProt P30305).
T2 sequence (P30305 whole entry): T1 sequence (whole entry)
Put plainly: Uncompetitive inhibition of N-terminal His6-tagged human CDC25B (377 to 550 residues) expressed in Escherichia coli BL21(DE3) cells using OMFP as substrate by double reciprocal Lineweaver-Burk plot analysis. The method in brief: as §2

Data set [6] relates to A2058. Put plainly: Cytotoxicity against human A2058 cells at 50 uM after 24 hrs by MTT assay. In kind it is functional, cell-based. The method in brief: as §1
The target of data set [7] is T1, M-phase inducer phosphatase 2 (Homo sapiens). In words: Inhibition of CDC25B in human A375 cells assessed as increase in phosphorylated cdk1 level at 10 uM after 8 hrs by Western blot analysis. In kind it is cell-based. The gist of the method:
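After 24 h at 3×10^5 cells, 8 h treatment with 10 µM inhibitor or 0.5% DMSO. Lysis in ice-cold modified RIPA with Na3VO4, NaF and protease inhibitors; Bradford-normalised equal protein on 12% SDS-PAGE. Rabbit polyclonal anti-p-Cdk1 overnight at 4°C, HRP secondary, ECL detection; β-actin loading control.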

In data set [8] the target is T3, M-phase inducer phosphatase 1 (Homo sapiens, UniProt P30304).
T3 sequence (P30304 whole entry): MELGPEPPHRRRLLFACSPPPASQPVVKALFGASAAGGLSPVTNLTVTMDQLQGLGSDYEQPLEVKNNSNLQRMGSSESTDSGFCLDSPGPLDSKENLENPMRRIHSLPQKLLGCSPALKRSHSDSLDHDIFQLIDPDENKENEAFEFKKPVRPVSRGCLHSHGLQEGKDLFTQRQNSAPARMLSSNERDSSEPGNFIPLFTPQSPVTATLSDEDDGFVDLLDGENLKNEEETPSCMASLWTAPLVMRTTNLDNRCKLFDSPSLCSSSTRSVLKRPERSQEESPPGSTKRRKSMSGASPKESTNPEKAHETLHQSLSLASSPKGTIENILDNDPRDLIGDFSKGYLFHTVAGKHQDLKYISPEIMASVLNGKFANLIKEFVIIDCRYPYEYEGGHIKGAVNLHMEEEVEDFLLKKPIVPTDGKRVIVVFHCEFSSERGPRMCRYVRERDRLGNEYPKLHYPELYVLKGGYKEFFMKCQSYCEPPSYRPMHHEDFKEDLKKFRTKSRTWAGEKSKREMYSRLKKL
In words: Inhibition of N-terminal His6-tagged human CDC25A (336 to 508 residues) expressed in Escherichia coli BL21(DE3) cells using OMFP as substrate by double reciprocal Lineweaver-Burk plot analysis. The gist of the method: as §2

Data set [9] deals with A-375. In words: Induction of cell cycle arrest in human A375 cells assessed as decrease in accumulation at G0/G1 phase at 10 uM after 16 hrs by propidium iodide staining based flow cytometric method. The class given is functional. The method in brief:
as §3

The source made the active and inactive calls. The rule behind the calls is not given here.

A word on the Ki: it is a measure of affinity in units of concentration, obtained from inhibition or displacement. A high value points to a looser hold on the target. Take `CCOC(=O)c1cccc(Nc2cc(OC)cc3ccccc23)c1`: the Activity result in data set [1] is “Non-Toxic”. Moreover, the outcome in data set [2], in data set [4], in data set [6] and in [9] was Active. For the same compound, the inhibition result in [3] and in data set [7] was “Active” throughout. In addition, the Ki in data set [5] came to 8.5 µM; in data set [8], 3 µM.

The values are drawn from ChEMBL document CHEMBL4311947, “Discovery of Novel Naphthylphenylketone and Naphthylphenylamine Derivatives as Cell Division Cycle 25B (CDC25B) Phosphatase Inhibitors: Design, Synthesis, Inhibition Mechanism, and in Vitro Efficacy against Melanoma Cell Lines” (J Med Chem, 2019).
